The test system of series [1] is MIA PaCa-2. In words: Inhibition of chemoresistant human MIAPaCa2 cell proliferation after 48 hrs by MTT assay. It counts as functional. A digest of the protocol: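 MiaPaCa-2 cells in DMEM with 10% FBS seeded at 15 000/well and left to attach overnight. Medium replaced with fresh medium holding a range of concentrations, or medium alone; gemcitabine control. Incubated 48 h at 37 °C, 5% CO₂, and viable cells measured by MTT. Mean ± SE of three independent experiments.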
(In general: Tetrazolium dyes change colour on reduction, which living cells bring about.)

Series [2] relates to MIA PaCa-2. In words: Inhibition of DNA synthesis in chemoresistant human MIAPaCa2 cells assessed as incorporation of [3H]thymidine into DNA after 4 hrs by liquid scintillation counting. It counts as functional. A digest of the protocol: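 MiaPaCa-2 cells seeded at 15 000/well and treated in exponential growth for 4 h, with gemcitabine as comparator. Then labelled with [³H]thymidine (10 μCi/mL) for 6 h at 37 °C, 5% CO₂. Cells harvested and incorporated radioactivity measured by liquid scintillation counting.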

For series [3], the system named is MIA PaCa-2. Nature of the series: Inhibition of Hsp27 protein expression in chemoresistant human MIAPaCa2 cells by alexa fluor 488 staining-based immunofluorescence assay. The class given is functional, cell-based. The method, boiled down: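 Treated and untreated MiaPaCa-2 cells fixed in 4% paraformaldehyde and permeabilized with 1% Triton. Incubated with mouse anti-Hsp27 monoclonal (1:500) overnight at 4 °C, blocked in BSA/PBS, then Alexa Fluor 488 secondary (1:750). Nuclei stained with DAPI for imaging.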

The subject of series [4] is Mus musculus. In words: Toxicity in nude mouse xenografted with human MIAPaCa2 cells assessed as normal growth and behavior at 150 mg/kg, ip administered measured after 3 weeks. The settings on record: in vivo, 504 h. Background: In xenograft studies the graft and the host belong to different species.
Series [5] deals with MIA PaCa-2. In words: Induction of apoptosis in chemoresistant human MIAPaCa2 cells assessed as increase in cell accumulation at sub-G1/G0 phase after 48 hrs by FACS analysis relative to control. It counts as functional. The method, boiled down:
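MiaPaCa-2 cells treated 48 h, with untreated and gemcitabine controls. Cells trypsinized, PBS-washed and fixed overnight at 4 °C in cold 70% ethanol. Treated with RNase (500 μg/mL) and stained with propidium iodide (50 μg/mL). Sub-G1/G0 fraction read by flow cytometry on 10⁶ cells; triplicate.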
On the technique in general: In flow cytometry, cells or beads pass a laser one at a time.

For series [6], the system named is MIA PaCa-2. Nature of the series: Induction of apoptosis in chemoresistant human MIAPaCa2 cells assessed as increase in caspase 3/7 activation after 48 hrs […] relative to control. The class given is functional.
The test system of series [7] is MIA PaCa-2. Nature of the series: Inhibition of Hsp27 protein expression in chemoresistant human MIAPaCa2 cells after 48 hrs by Western blotting. It counts as functional, cell-based. A digest of the protocol:
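MiaPaCa-2 cells treated and harvested at 48 h. Lysates loaded at 15 μg protein and blotted with rabbit polyclonal anti-human Hsp27 (1:5000) and vinculin reference (1:2000). Detected by enhanced chemiluminescence and band intensities quantified against untreated control.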

Series [8] concerns MIA PaCa-2. Nature of the series: Induction of apoptosis in chemoresistant human MIAPaCa2 cells assessed as increase in caspase 3/7 activation after 48 hrs by […] relative to gemcitabine. It counts as functional. The method, boiled down: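 MiaPaCa-2 cells seeded at 15 000/well; 24 h later treated for 48 h, with gemcitabine and no-treatment controls. Apo-ONE homogeneous caspase-3/7 reagent added 1:1 to culture, containing fluorogenic Z-DEVD-R110 substrate. Incubated 30 min at room temperature, then fluorescence read. Triplicate.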

The subject of series [9] is MIA PaCa-2. In words: Induction of necrosis in chemoresistant human MIAPaCa2 cells up to 12 hrs by 7-aminoactinomycin D staining-based FACS analysis. It counts as functional. A digest of the protocol: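 MiaPaCa-2 cells seeded at 500 000 per 6 cm dish and left overnight, then treated or left untreated for 3, 6 and 12 h. Stained with 7-AAD for 15 min at 25 °C, then read immediately by flow cytometry; triplicate.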

Series [10] has as its system MIA PaCa-2. Nature of the series: Induction of apoptosis in chemoresistant human MIAPaCa2 cells assessed as increase in DNA/histone nucleosome release after 48 hrs by ELISA relative to control. It counts as functional. The method, boiled down:
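MiaPaCa-2 cells seeded at 15 000/well for 24 h, then treated or left untreated for 48 h. Cells lysed after centrifugation at 200g. Supernatant put on streptavidin plate with biotin anti-histone and peroxidase anti-DNA antibodies, 2 h at room temperature. After washes, substrate added for 20 min and read at 405 nm. Expressed as fold increase in absorbance over control; triplicate.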

Series [11] has as its system MIA PaCa-2. Nature of the series: Antitumor activity against human MIAPaCa2 cells xenografted in nude mouse assessed as reduction in tumor volume at 150 mg/kg, ip administered measured after 3 weeks. Set-up: scale not given: the % may be the effect or the level left. The settings on record: route intraperitoneal.
The test system of series [12] is MIA PaCa-2. Nature of the series: Inhibition of Hsp27 mRNA expression in chemoresistant human MIAPaCa2 cells after 24 hrs by RT-PCR analysis. The class given is functional. The method, boiled down: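 MiaPaCa-2 cells treated 24 h. Total RNA isolated by TRIzol and reverse-transcribed. SYBR Green real-time PCR run with Hsp27 primers: 45 cycles of 95 °C 5 s, 57 °C 6 s, 72 °C 12 s, followed by a melting curve. Normalized to 18S rRNA; each sample in triplicate.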

Series [13] relates to MIA PaCa-2. In words: Induction of necrosis in chemoresistant human MIAPaCa2 cells assessed as cell membrane damage associated LDH release up to 300 um after 1 hr. It counts as functional. A digest of the protocol: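 MiaPaCa-2 cells seeded at 15 000/well; 24 h later exposed to compound in DMSO for 1 h. LDH reaction mixture added 1:1 and incubated 10 min at 25 °C. Lysis buffer set as 100% release and medium as 0%. Result is released LDH over total cellular LDH; triplicate.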

Series [14] relates to Mus musculus. In words: Toxicity in nude mouse xenografted with human MIAPaCa2 cells assessed as weight loss at 150 mg/kg, ip administered measured after 3 weeks. The settings on record: in vivo, 504 h.

Activity calls are given as the source filed them. The rule behind the calls is not given here. Bounds are passed on as bounds.

The text below walks through data of ChEMBL document CHEMBL1155228, “Novel triazole ribonucleoside down-regulates heat shock protein 27 and induces potent anticancer activity on drug-resistant pancreatic cancer” (J Med Chem, 2009).

On to `CCCCCc1ccc(C#Cc2nc(C(=O)OC)n([C@@H]3O[C@H](COC(C)=O)[C@@H](OC(C)=O)[C@H]3OC(C)=O)n2)cc1`, for which the inhibition result with MIA PaCa-2 [1] was “inactive”.

Consider `CCCCCc1ccc(CCc2nc(C(N)=O)n([C@@H]3O[C@H](CO)[C@@H](O)[C@H]3O)n2)cc1`, for which the inhibition result with MIA PaCa-2 [1] is “inactive”.

As for `CCCCCc1ccc(C#Cc2nc(C(N)=O)nn2[C@@H]2O[C@H](CO)[C@@H](O)[C@H]2O)cc1`, the inhibition result with MIA PaCa-2 [1] is “inactive”.

As to `NC(=O)c1nc(C#Cc2ccc(C(F)(F)F)cc2)nn1[C@@H]1O[C@H](CO)[C@@H](O)[C@H]1O`, in the series on MIA PaCa-2 [1], the inhibition result was “inactive”.

On to `Nc1ccn([C@@H]2O[C@H](CO)[C@@H](O)C2(F)F)c(=O)n1` [GEMCITABINE], for which the “inhibition (INH)” value with MIA PaCa-2 [1] is listed as under 30%; with MIA PaCa-2 [2], over 90%.

For the compound `CCCCCc1ccc(-c2nc(C(N)=O)n([C@@H]3O[C@H](CO)[C@@H](O)[C@H]3O)n2)cc1`, the inhibition result with MIA PaCa-2 [1] is “inactive”.

In the case of `CCCCCc1ccc(-c2cn(-c3nc(C(N)=O)n([C@@H]4O[C@H](CO)[C@@H](O)[C@H]4O)n3)nn2)cc1`, in the series with MIA PaCa-2 [1], the inhibition result was “inactive”.

For the compound `CCCc1ccc(C#Cc2nc(C(N)=O)n([C@@H]3O[C@H](CO)[C@@H](O)[C@H]3O)n2)cc1`, the inhibition entry with MIA PaCa-2 [1] was “inactive”.

As for `CCCCCC#Cc1nc(C(N)=O)n([C@@H]2O[C@H](CO)[C@@H](O)[C@H]2O)n1`, the inhibition entry in the series on MIA PaCa-2 [1] was “inactive”.

Regarding `CCCCCc1ccc(C#Cc2nc(C(N)=O)n(COCCO)n2)cc1`, the inhibition result in the series on MIA PaCa-2 [1] is “inactive”.

Consider `CCCCCc1ccc(C#Cc2nc(C(N)=O)n([C@@H]3O[C@H](CO)[C@@H](O)[C@H]3O)n2)cc1`, for which the inhibition entry with MIA PaCa-2 [3] and in the series with MIA PaCa-2 [7] was “Active” each time. The Activity result in the series with Mus musculus [4] is “Non-toxic”; in the series with MIA PaCa-2 [9], under 2%; with MIA PaCa-2 [11] it was 50%; with MIA PaCa-2 [13], under 2%; in the series with Mus musculus [14], “Non-toxic”. The “fold change (FC)” value is given as 14 in the series on MIA PaCa-2 [5], 30 with MIA PaCa-2 [6], 12 in the series with MIA PaCa-2 [8] and 40 in the series with MIA PaCa-2 [10]. Moreover, the “inhibition (INH)” value in the series on MIA PaCa-2 [1] and in the series with MIA PaCa-2 [12] was 80% throughout. Besides, in the series with MIA PaCa-2 [2], the inhibition entry was “inactive”.

Regarding `COC(=O)c1nc(C#Cc2ccc(C(F)(F)F)cc2)nn1[C@@H]1O[C@H](COC(C)=O)[C@@H](OC(C)=O)[C@H]1OC(C)=O`, the inhibition entry in the series on MIA PaCa-2 [1] was “inactive”.

Regarding `Cc1ccc(C#Cc2nc(C(N)=O)n([C@@H]3O[C@H](CO)[C@@H](O)[C@H]3O)n2)cc1`, the inhibition result in the series on MIA PaCa-2 [1] is “inactive”.
